In ChEMBL document CHEMBL1124558, “Differential effects of a series of hydroxamic acid derivatives on 5-lipoxygenase and cyclooxygenase from neutrophils and 12-lipoxygenase from platelets and their in vivo effects on inflammation and anaphylaxis” (J Med Chem, 1989):
pIC50, pKi: −log10 of the molar value.

What was measured:
12-lipoxygenase = 12-lipoxygenase (Rattus norvegicus, UniProt F1LQ70); assay: In vitro inhibitory activity against rat platelet 12-lipoxygenase
Mus musculus = assay: In vivo inhibition of mouse ear inflammation; type: functional; parameters: concentration or dose not given beside the values
Outline: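 Compound or ethanol vehicle applied topically to one ear of male DBA/2J mice 60 min before arachidonic acid (2 mg/ear). […] Groups of 5 mice.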

[1] = biological target: Cyclooxygenase (Rattus norvegicus) (UniProt P35355+Q63921); assay: Inhibition of Prostaglandin G/H synthase in rat polymorphonuclear leukocytes; type: cell-based; parameters: concentration or dose not given beside the values; details: concentration not given here
Outline: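 Homogenate of glycogen-elicited rat peritoneal PMNs in 0.1 M Tris-HCl pH 8.2 with 10 μM NDGA, preincubated 5 min at 37 °C with compound (≤0.1% DMSO). [14C]arachidonic acid (8 μM) added with 4 mM glutathione and epinephrine; 10 min reaction. TxB2 and PGF2α separated by TLC and counted.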

Cavia porcellus [2] = assay: In vivo inhibitory activity against guinea pig systemic anaphylaxis when administered a compound dose (200 mg/kg) perorally; type: functional; details: po
Outline: (§1)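 Male Hartley guinea pigs sensitised ip with ovalbumin (2.7 mg/kg) plus LPS adjuvant, then challenged 2 weeks later with 1% ovalbumin aerosol for 30 s. Pretreated with pyrilamine, indomethacin and propranolol 20 min before challenge. Compound given in PEG 400 1 h before challenge.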

[3] = biological target: T1, Arachidonate 12-lipoxygenase (Rattus norvegicus) (UniProt Q02759); assay: In vitro inhibitory activity against rat platelet 12-lipoxygenase at 30 uM
T1 sequence (whole entry): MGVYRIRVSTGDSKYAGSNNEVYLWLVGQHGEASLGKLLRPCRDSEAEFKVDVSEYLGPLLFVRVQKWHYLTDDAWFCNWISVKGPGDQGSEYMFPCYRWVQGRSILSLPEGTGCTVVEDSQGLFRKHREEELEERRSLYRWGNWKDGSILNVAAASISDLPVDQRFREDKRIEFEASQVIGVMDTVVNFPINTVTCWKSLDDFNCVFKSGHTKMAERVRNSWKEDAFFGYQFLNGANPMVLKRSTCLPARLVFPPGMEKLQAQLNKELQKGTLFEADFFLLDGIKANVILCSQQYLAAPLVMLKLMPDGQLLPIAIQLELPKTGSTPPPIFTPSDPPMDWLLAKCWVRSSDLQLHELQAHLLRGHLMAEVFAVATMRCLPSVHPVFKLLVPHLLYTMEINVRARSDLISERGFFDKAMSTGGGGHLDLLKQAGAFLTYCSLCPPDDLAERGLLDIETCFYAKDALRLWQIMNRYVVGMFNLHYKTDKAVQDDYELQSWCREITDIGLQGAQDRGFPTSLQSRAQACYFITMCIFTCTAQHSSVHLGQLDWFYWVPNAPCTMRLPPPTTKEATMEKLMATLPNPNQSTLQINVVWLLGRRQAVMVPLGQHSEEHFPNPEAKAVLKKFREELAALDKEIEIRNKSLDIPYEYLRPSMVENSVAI
Outline: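 Cell-free cytosolic 12-lipoxygenase from Sprague-Dawley rat platelets (0.4 mg/mL), preincubated 5 min at 30 °C with compound in DMSO (≤0.1% final), 25 mM Tris pH 7.4, 1 μM indomethacin, 100 μM glutathione; reaction started with 6 μM [14C]arachidonic acid and quenched with citric acid/NDGA after 3 min. 12-HETE isolated by TLC and counted by scintillation; % inhibition, duplicate.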

[4] = biological target: T2, Polyunsaturated fatty acid 5-lipoxygenase (Homo sapiens, UniProt P09917); assay: In vitro inhibitory activity against polymorphonuclear leukocyte 5-lipoxygenase in human cell at 10 uM
T2 sequence (P09917 whole entry): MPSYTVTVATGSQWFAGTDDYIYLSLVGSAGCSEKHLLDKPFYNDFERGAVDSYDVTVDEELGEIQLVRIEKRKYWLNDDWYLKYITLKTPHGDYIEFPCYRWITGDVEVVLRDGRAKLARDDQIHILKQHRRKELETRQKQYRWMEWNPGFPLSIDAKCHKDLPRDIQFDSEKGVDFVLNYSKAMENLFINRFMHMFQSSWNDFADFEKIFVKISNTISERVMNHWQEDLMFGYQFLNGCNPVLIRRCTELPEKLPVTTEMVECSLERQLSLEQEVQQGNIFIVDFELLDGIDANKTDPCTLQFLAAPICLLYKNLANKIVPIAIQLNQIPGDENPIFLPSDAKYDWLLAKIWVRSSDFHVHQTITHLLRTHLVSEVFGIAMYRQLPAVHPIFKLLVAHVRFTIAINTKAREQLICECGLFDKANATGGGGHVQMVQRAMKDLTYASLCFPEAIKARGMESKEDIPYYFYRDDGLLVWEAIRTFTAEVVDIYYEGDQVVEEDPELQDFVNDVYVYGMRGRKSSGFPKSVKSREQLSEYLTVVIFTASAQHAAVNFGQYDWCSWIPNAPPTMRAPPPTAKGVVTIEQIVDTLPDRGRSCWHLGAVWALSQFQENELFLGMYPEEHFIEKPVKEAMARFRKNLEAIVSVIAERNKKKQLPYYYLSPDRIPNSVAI
Outline: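 Human PMNs from venous blood of a healthy volunteer (EDTA) were purified by dextran sedimentation, a Percoll gradient and NH4Cl red-cell lysis (>90% pure). They were held in Ca/Mg PBS with 1 mg/mL glucose and 1 μM indomethacin, then challenged with A23187 (0.8 μM) and [14C]arachidonic acid (4 μM) for 3 min. 5-HETE was measured by TLC and scintillation counting.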

[5] = biological target: T3, Polyunsaturated fatty acid 5-lipoxygenase (Rattus norvegicus) (UniProt P12527); assay: In vitro inhibitory activity against polymorphonuclear leukocyte 5-lipoxygenase in rat cell at 1 uM
T3 sequence (whole entry): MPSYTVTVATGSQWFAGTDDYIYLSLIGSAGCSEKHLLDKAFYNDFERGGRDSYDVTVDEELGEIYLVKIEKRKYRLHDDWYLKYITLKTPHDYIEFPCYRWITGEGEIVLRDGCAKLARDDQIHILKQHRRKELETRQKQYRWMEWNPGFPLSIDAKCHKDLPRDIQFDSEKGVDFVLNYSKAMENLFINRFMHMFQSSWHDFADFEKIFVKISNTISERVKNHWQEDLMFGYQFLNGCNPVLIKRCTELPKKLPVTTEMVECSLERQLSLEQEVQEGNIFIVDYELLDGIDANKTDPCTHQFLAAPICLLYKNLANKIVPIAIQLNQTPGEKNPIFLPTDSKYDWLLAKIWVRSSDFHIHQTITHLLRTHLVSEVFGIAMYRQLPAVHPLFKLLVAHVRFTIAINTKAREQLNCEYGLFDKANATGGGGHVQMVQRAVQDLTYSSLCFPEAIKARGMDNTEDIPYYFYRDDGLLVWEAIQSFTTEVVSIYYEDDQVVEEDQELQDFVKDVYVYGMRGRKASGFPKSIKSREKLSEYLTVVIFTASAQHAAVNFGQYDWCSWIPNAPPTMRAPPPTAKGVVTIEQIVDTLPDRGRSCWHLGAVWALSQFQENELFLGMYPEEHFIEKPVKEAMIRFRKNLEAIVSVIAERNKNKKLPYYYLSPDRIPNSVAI
Outline: (§2)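 Intact glycogen-elicited peritoneal PMNs pooled from 4–5 Sprague-Dawley rats (250 g), preincubated 5 min at 30 °C with compound in DMSO (≤0.1% final) plus 1 μM indomethacin. Challenge with [14C]arachidonic acid (4 μM) and A23187 (0.8 μM) for 3 min. Extraction, TLC, 5-HETE by scintillation counting.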

[6] = biological target: T4, Polyunsaturated fatty acid 5-lipoxygenase (Rattus norvegicus, UniProt P12527); assay: In vitro inhibition of rat polymorphonuclear leukocyte 5-lipoxygenase; outline: as §2
T4 sequence (P12527 whole entry): T3 sequence (whole entry)

[7] = biological target: T2, Polyunsaturated fatty acid 5-lipoxygenase; assay: In vitro inhibition of polymorphonuclear leukocyte derived human 5-lipoxygenase
Outline: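 PMNs from venous blood of healthy volunteers, isolated by dextran sedimentation and Percoll gradient (>90% pure) and held in Ca/Mg PBS with 1 mg/mL glucose and 1 μM indomethacin. Challenged with calcium ionophore and [14C]arachidonic acid for 3 min. 5-HETE measured by TLC and scintillation counting; IC50 read graphically.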

Cavia porcellus [8] = assay: In vivo inhibitory activity against guinea pig systemic anaphylaxis when administered a compound dose (50 mg/kg) perorally; type: functional; details: po; outline: as §1
Cavia porcellus [9] = assay: In vivo inhibitory activity against guinea pig systemic anaphylaxis when administered a compound dose (10 mg/kg) intravenously; type: functional; details: iv

Chain of 12-lipoxygenase (F1LQ70 whole entry, looked up): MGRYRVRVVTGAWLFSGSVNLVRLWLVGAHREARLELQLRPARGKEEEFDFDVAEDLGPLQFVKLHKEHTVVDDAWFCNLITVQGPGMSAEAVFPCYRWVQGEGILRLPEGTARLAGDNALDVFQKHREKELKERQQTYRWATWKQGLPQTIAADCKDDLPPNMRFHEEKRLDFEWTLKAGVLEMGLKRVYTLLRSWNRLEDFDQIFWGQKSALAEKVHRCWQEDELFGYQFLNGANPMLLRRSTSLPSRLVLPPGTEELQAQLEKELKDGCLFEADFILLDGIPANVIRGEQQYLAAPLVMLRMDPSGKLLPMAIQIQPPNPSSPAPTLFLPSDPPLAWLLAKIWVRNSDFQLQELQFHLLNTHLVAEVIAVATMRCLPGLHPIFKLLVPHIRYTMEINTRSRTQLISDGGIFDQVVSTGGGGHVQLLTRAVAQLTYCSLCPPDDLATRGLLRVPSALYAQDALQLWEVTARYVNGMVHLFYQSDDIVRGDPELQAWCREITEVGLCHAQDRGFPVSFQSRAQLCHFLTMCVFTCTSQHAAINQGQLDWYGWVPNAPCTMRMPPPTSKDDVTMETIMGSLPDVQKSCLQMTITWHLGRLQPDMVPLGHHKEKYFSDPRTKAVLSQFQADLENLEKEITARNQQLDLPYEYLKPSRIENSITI

Work on O=C(Cc1ccc(OCc2ccccc2)cc1)N(O)CCc1ccccc1 yielded a pKi (12-lipoxygenase) of 5.80, an Inhibition (Mus musculus) of 39% and an inhibition [1] of less than 10%. The inhibition in vivo at 200 mg/kg (Cavia porcellus [2]) was 17%.

Work on O=C(/C=C/c1ccc(OCc2ccccc2)cc1)N(O)CCc1ccccc1 yielded an inhibition [3] of 3%, an Inhibition [4] of less than 10% and an inhibition [5] of 24%. It also gave an inhibition [1] of less than 10%.

Molecule O=C(CCCc1ccccc1)N(O)CCc1ccccc1 has a pIC50 [6] of 6.52, a pIC50 [7] of 6.74 and an Inhibition (Mus musculus) of 56%. The inhibition in vivo at 50 mg/kg (Cavia porcellus [8]) was 17%, the inhibition [1] was 44% and the inhibition in vivo at 10 mg/kg (Cavia porcellus [9]) was 50%.
